The text below walks through data of ChEMBL document CHEMBL1142406, “2-Heteroarylimino-5-benzylidene-4-thiazolidinones analogues of 2-thiazolylimino-5-benzylidene-4-thiazolidinones with antimicrobial activity: synthesis and structure-activity relationship” (2008).

≈ marks a conversion by molar mass, not a printed value. Calls of active or inactive are those of the source. The rule behind the calls is not given here. Bounds are passed on as bounds.

Test [1] deals with Staphylococcus aureus. Briefly: Antimicrobial activity against Staphylococcus aureus ATCC 25923 by broth dilution technique. The format is functional. The essentials: (§1)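 Broth dilution in Mueller Hinton Broth. Compounds are dissolved in DMSO (never above 1% v/v final) and serially diluted. MIC is the lowest concentration giving complete growth inhibition.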
Test [2] deals with Bacillus subtilis. Briefly: Antimicrobial activity against Bacillus subtilis ATCC 6633 by broth dilution technique. The format is functional. An outline of the steps:
as §1
On the technique in general: In broth dilution the organism is exposed to a series of concentrations in liquid medium.

Test [3] deals with Haemophilus influenzae. Briefly: Antimicrobial activity against Haemophilus influenzae by broth dilution technique. It counts as functional. The essentials:
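Haemophilus Test Medium broth dilution. Compounds in DMSO are added to final dilutions, with DMSO at most 1% v/v. MIC is the lowest concentration completely inhibiting growth.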

Test [4] concerns Candida tropicalis. Briefly: Antimicrobial activity against Candida tropicalis ATCC 1369 upto 100 ug/ml by broth dilution technique. The format is functional, organism-based. An outline of the steps:
(§2)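 Fungi are tested by Sabouraud Liquid Medium dilution. Compounds are in DMSO, with DMSO at most 1% v/v final. Inoculum is 1×10³ fungi/mL, incubated 48 h at 30 °C. MIC is the lowest concentration completely inhibiting growth. For MFC, 100 µL of clear mixtures is subcultured into 1 mL fresh medium and read after 48 h at 30 °C.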

For test [5], the system named is Escherichia coli. Briefly: Antimicrobial activity against Escherichia coli SPA27 upto 100 ug/ml by broth dilution technique. The format is functional, organism-based. An outline of the steps:
as §1

Test [6] deals with Aspergillus niger. Briefly: Antimicrobial activity against Aspergillus niger ATCC 6275 upto 100 ug/ml by broth dilution technique. It counts as functional, organism-based. An outline of the steps:
as §2

Test [7] deals with Saccharomyces cerevisiae. Briefly: Antimicrobial activity against Saccharomyces cerevisiae ATCC 9763 upto 100 ug/ml by broth dilution technique. It counts as functional, organism-based. An outline of the steps: as §2
In test [8] the test system is Enterococcus faecium. Briefly: Antimicrobial activity against Streptococcus faecium by broth dilution technique. It counts as functional. An outline of the steps: as §1
The test system of test [9] is Staphylococcus epidermidis. Briefly: Antimicrobial activity against Staphylococcus epidermidis ATCC 12228 by broth dilution technique.
In test [10] the test system is Staphylococcus haemolyticus. Briefly: Antimicrobial activity against Staphylococcus haemolyticus by broth dilution technique. It counts as functional. The essentials:
as §1

The subject of test [11] is Priestia megaterium. Briefly: Antimicrobial activity against Bacillus megaterium by broth dilution technique. The format is functional. An outline of the steps:
as §1

Test [12] concerns Streptococcus pyogenes. Briefly: Antimicrobial activity against Streptococcus pyogenes by broth dilution technique. The format is functional. An outline of the steps:
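Tryptose Phosphate Broth dilution. Compounds are dissolved in DMSO, with DMSO at most 1% v/v final. MIC is taken as the lowest concentration with complete growth inhibition.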

In test [13] the test system is Enterococcus faecalis. Briefly: Antimicrobial activity against Streptococcus faecalis by broth dilution technique. It counts as functional. An outline of the steps:
as §1

For test [14], the system named is Bacillus thuringiensis. Briefly: Antimicrobial activity against Bacillus thuringiensis var. kurstaki BGSC 4D1 by broth dilution technique. The conditions noted are these: serovar kurstaki. The format is functional. The essentials: as §1
The test system of test [15] is Staphylococcus aureus. Briefly: Antimicrobial activity against penicillin-resistant Staphylococcus aureus by broth dilution technique. It counts as functional. The essentials: (§3)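 Broth dilution in Mueller Hinton Broth with compounds predissolved in DMSO (at most 1% v/v). Final concentrations ranged from 100 to 0.0015, and the inoculum was 5.10⁴ bacteria/mL. Plates were incubated at 37 °C for 24 h. MIC was taken as the lowest concentration giving complete growth inhibition.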

For test [16], the system named is Streptococcus agalactiae. Briefly: Antimicrobial activity against Streptococcus agalactiae by broth dilution technique. It counts as functional. The essentials:
as §1

Test [17] relates to Staphylococcus epidermidis. Briefly: Antimicrobial activity against penicillin-resistant Staphylococcus epidermidis by broth dilution technique. The format is functional. The essentials:
as §3

The test system of test [18] is Micrococcus luteus. Briefly: Antimicrobial activity against Sarcina lutea by broth dilution technique. It counts as functional. The essentials: as §1

`O=C1N/C(=N/c2nsc3ccccc23)S/C1=C\c1ccccc1`: the MIC in [1], in test [2] and in test [3] was above 100 µg/mL throughout. Further, the result in [4], in [5], in test [6] and in [7] was inactive.
For the molecule `COc1ccc(/C=C2\S/C(=N\c3nsc4ccccc34)NC2=O)cc1`, the MIC in test [1], in test [2] and in [3] was above 100 µg/mL throughout. Moreover, the outcome in test [4], in test [5], in test [6] and in test [7] was inactive.
On to `O=C1N/C(=N\c2nc3ccccc3s2)S/C1=C\c1cccc([N+](=O)[O-])c1`, for which the MIC was above 100 µg/mL in test [8]; 6 µg/mL (≈ 15.7 µM) in test [9]; 6 µg/mL (≈ 15.7 µM) in test [1]; above 100 µg/mL in [10]; 12 µg/mL (≈ 31.4 µM) in test [11]; 12 µg/mL (≈ 31.4 µM) in test [2]. In addition, the MIC in [3] is above 100 µg/mL; in test [12], above 100 µg/mL; in [13], above 100 µg/mL; in test [14], 6 µg/mL (≈ 15.7 µM); in [15], 6 µg/mL (≈ 15.7 µM); in [16], above 100 µg/mL. Besides, the MIC in test [17] and in test [18] was 6 µg/mL (≈ 15.7 µM) throughout. In addition, the outcome in test [4], in [5], in [6] and in test [7] was inactive.
With `COc1cc(/C=C2\S/C(=N/c3nc4ccccc4s3)NC2=O)ccc1O`, the MIC is above 100 µg/mL in test [8]; 6 µg/mL (≈ 15.6 µM) in [9]; 6 µg/mL (≈ 15.6 µM) in [1]; above 100 µg/mL in test [10]; 12 µg/mL (≈ 31.3 µM) in test [11]; above 100 µg/mL in test [2]. Also, the MIC in test [3] is above 100 µg/mL; in test [12], above 100 µg/mL; in [13] it was above 100 µg/mL; in [14], 6 µg/mL (≈ 15.6 µM); in [15] it was 6 µg/mL (≈ 15.6 µM); in test [16] it was above 100 µg/mL. The MIC in [17] and in test [18] was 12 µg/mL (≈ 31.3 µM) in each case. The outcome in test [4], in test [5], in test [6] and in test [7] was inactive.
In the case of `O=C1N/C(=N\c2nc3ccccc3s2)S/C1=C\c1ccccc1[N+](=O)[O-]`, the MIC in test [1], in test [2] and in test [3] was above 100 µg/mL in each case. The outcome in test [4], in [5], in test [6] and in [7] was inactive.
In the case of `O=C1N/C(=N\c2nc3ccccc3s2)S/C1=C\c1ccccc1Cl`, the MIC in test [8] was above 100 µg/mL; in test [9] it was 12 µg/mL (≈ 32.3 µM); in test [1], 12 µg/mL (≈ 32.3 µM); in test [10] it was above 100 µg/mL; in [11] it was 12 µg/mL (≈ 32.3 µM); in test [2], 12 µg/mL (≈ 32.3 µM). Also, the MIC was above 100 µg/mL in test [3]; 25 µg/mL (≈ 67.2 µM) in test [12]; above 100 µg/mL in [13]; 12 µg/mL (≈ 32.3 µM) in test [14]; 12 µg/mL (≈ 32.3 µM) in [15]; above 100 µg/mL in test [16]. Also, the MIC in [17] stood at 25 µg/mL (≈ 67.2 µM); in test [18], 12 µg/mL (≈ 32.3 µM). Moreover, the result in test [4], in test [5], in [6] and in [7] was inactive.
`O=C1N/C(=N\c2nccs2)S/C1=C\c1ccccc1[N+](=O)[O-]`: the MIC came out at 25 µg/mL (≈ 75.2 µM) in test [8]; 12 µg/mL (≈ 36.1 µM) in [9]; 6 µg/mL (≈ 18.1 µM) in test [1]; 12 µg/mL (≈ 36.1 µM) in test [10]; 3 µg/mL (≈ 9.03 µM) in test [11]; 6 µg/mL (≈ 18.1 µM) in test [2]. The MIC amounted to 0.7 µg/mL (≈ 2.11 µM) in test [3]; 25 µg/mL (≈ 75.2 µM) in test [12]; 50 µg/mL (≈ 150 µM) in test [13]; 6 µg/mL (≈ 18.1 µM) in [14]; 3 µg/mL (≈ 9.03 µM) in [15]; 12 µg/mL (≈ 36.1 µM) in test [16]. Further, the MIC in [17] stood at 25 µg/mL (≈ 75.2 µM); in test [18], 12 µg/mL (≈ 36.1 µM). The outcome in test [4], in test [5], in test [6] and in test [7] was inactive.
Turning to `COc1ccc(/C=C2\S/C(=N/c3nccs3)NC2=O)cc1`, the MIC in [8] is above 100 µg/mL; in [9], 6 µg/mL (≈ 18.9 µM); in test [1] it was 12 µg/mL (≈ 37.8 µM); in [10], 12 µg/mL (≈ 37.8 µM); in test [11] it was 1.5 µg/mL (≈ 4.73 µM); in test [2], 1.5 µg/mL (≈ 4.73 µM). Further, the MIC is 0.3 µg/mL (≈ 0.945 µM) in [3]; 12 µg/mL (≈ 37.8 µM) in test [12]; above 100 µg/mL in test [13]; 3 µg/mL (≈ 9.45 µM) in test [14]; 3 µg/mL (≈ 9.45 µM) in test [15]; 3 µg/mL (≈ 9.45 µM) in test [16]. The MIC in test [17] turned out to be 12 µg/mL (≈ 37.8 µM); in test [18], 6 µg/mL (≈ 18.9 µM). Besides, the outcome in [4], in test [5], in [6] and in [7] was inactive.
Regarding `O=C1N/C(=N/c2nsc3ccccc23)S/C1=C\c1ccc(Cl)cc1`, the MIC in test [8] was above 100 µg/mL; in test [9], above 100 µg/mL; in test [1], above 100 µg/mL; in [10], above 100 µg/mL; in test [11] it was 0.7 µg/mL (≈ 1.88 µM); in test [2], 3 µg/mL (≈ 8.07 µM). Also, the MIC is above 100 µg/mL in test [3]; above 100 µg/mL in test [12]; above 100 µg/mL in test [13]; 6 µg/mL (≈ 16.1 µM) in [14]; above 100 µg/mL in test [15]; 50 µg/mL (≈ 134 µM) in [16]. Moreover, the MIC in test [17] and in test [18] was above 100 µg/mL in each case. The result in test [4], in test [5], in [6] and in [7] was inactive.
With `O=C1CSC(Nc2nccs2)=N1`, the MIC in test [1] is above 100 µg/mL; in test [2] it was 50 µg/mL (≈ 251 µM); in test [3], 1.5 µg/mL (≈ 7.53 µM). The outcome in test [4], in test [5], in test [6] and in test [7] was inactive.
With `O=C1N/C(=N/c2nsc3ccccc23)S/C1=C\c1ccccc1Cl`, the MIC in [1], in test [2] and in test [3] was above 100 µg/mL each time. For the same molecule, the outcome in test [4], in test [5], in test [6] and in test [7] was inactive.
In the case of `COc1cc(/C=C2\S/C(=N\c3nsc4ccccc34)NC2=O)ccc1O`, the MIC in test [1], in [2] and in test [3] was above 100 µg/mL throughout. For the same molecule, the outcome in test [4], in test [5], in [6] and in test [7] was inactive.
